An excerpt weighted towards active compounds, which were near 2.5% of everything screened.
HCV NS3 hel inh: inhibitors of HCV NS3 helicase, primary screen, biochemical, Cy5 molecular beacon fluorescence; inhibition, % at 10.9 µM; Hepatitis C virus NS3 helicase; NS3 helicase DNA unwinding; hit rate 0.56% among 290,000;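 active means inhibition above the mean of all tested compounds plus 3 SD, set per campaign, cut at about 35% in these data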;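 further: 0% = DMSO wells and 100% = thioflavine S control wells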
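Assay system: hepatitis C virus NS3 helicase domain fragment enzyme. Also added: annealed dual-labelled DNA beacon duplex, ATP-started. Timing: 1 h reaction at 25 °C, ATP-initiated. Technique: Cy5 fluorescence at 0 and 60 min, beacon hairpin quenching. Evaluation: % inhibition of unwinding. Replication: one well per compound.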
DNMT1 block: human DNMT1 methyltransferase inhibitors, primary screen, biochemical, molecular beacon, fluorescence, HinP1I cleavage, uHTS; inhibition (reported as % activation of signal), % at 10 µM; hit rate 0.83% among 360,000; in the data active means inhibition above about 50%
Target sequence (P26358 504-1616 limits assumed): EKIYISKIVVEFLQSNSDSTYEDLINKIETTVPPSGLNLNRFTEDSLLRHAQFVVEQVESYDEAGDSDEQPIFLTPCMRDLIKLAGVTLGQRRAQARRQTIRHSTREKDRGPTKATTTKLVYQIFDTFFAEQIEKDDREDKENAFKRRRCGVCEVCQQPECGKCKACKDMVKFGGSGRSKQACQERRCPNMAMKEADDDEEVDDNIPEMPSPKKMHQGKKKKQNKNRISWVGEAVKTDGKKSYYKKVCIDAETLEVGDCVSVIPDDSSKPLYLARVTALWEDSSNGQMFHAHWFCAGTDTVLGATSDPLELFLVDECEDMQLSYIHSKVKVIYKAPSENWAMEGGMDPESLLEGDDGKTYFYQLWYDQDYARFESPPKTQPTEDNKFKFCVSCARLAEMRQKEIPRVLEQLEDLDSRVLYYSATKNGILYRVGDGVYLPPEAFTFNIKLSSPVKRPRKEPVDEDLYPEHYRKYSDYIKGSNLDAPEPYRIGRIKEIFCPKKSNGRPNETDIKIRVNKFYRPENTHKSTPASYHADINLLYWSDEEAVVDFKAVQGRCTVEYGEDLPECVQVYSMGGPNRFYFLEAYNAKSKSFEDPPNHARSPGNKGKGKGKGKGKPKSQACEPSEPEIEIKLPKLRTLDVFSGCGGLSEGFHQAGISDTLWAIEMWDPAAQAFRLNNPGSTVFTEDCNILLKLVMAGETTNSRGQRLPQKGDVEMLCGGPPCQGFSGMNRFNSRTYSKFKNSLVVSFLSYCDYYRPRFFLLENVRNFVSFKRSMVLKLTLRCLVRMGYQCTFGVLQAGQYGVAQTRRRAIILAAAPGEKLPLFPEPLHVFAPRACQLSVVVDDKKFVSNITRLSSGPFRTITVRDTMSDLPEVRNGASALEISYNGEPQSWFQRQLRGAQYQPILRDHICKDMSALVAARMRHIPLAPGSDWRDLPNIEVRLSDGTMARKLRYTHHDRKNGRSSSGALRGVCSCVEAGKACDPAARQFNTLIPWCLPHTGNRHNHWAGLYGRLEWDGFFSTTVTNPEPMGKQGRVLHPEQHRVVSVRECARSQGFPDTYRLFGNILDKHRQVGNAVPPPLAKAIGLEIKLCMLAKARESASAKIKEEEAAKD
UHRF1 MBD2 ctr: UHRF1 methylated DNA binding inhibitors, primary screen, counter-screen for MBD2 inhibitor project, biochemical, TR-FRET, human UHRF1, single concentration; E3 ubiquitin-protein ligase UHRF1 (Homo sapiens), Q96T88; UHRF1 binding to methylated oligo; inhibition, % at 4.4 µM; hit rate 0.75% among 370,000; in the data active means inhibition above about 21%;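 further: UHRF1 SRA domain binding a hemimethylated CpG hairpin DNA probe; 0% = median of test compound wells and 100% = reference inhibitor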
SUMO1 PPI mod: modulators of SUMO1 protein-protein interactions, primary screen, biochemical, uHTS | Small ubiquitin-related modifier 1 (Homo sapiens), P63165 | SUMO1 binding to a labelled peptide, TR-FRET, 1 h | inhibition, % at 20 µM | hit rate 0.33% among 360,000 | AID 602429, 2012; in the data active means inhibition above about 37%
MBD2 inh: inhibitors of MBD2 binding to methylated DNA, primary screen, biochemical, TR-FRET, DNA-binding domain, human | Methyl-CpG-binding domain protein 2 (Homo sapiens), Q9UBB5 | MBD2 binding to methylated oligonucleotide | inhibition, % at 4.4 µM | hit rate 0.31% among 370,000 | AID 686964, 2013; in the data active means inhibition above about 13%
DSG3 Ab inh: inhibitors of pemphigus antibody binding to DSG3, primary screen, biochemical, bead-based, flow cytometry, scFv-GFP | DSG3-coupled beads, scFv-anti-DSG3-GFP binding; hits give low values | binding (percent of control), % at 10 µM | hit rate 0.48% among 310,000 | AID 588358, 2011;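 active means binding more than 3 SD below its plate's average and above zero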;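 further: hits lower antibody fragment binding to DSG3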
DNMT1 inh conf: DNMT1 methyltransferase inhibitor retest, confirmation, biochemical, molecular beacon, fluorescence, single concentration; shares compounds with DNMT1 block; DNMT1 molecular beacon HinP1I cleavage; inhibition, % at 10 µM; hit rate 8% among 2,300;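 active means average inhibition of at least 30% in the single-concentration confirmation test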
DNMT1 interf: beacon fluorescence artifact counter-screen | AID 602387 | DNMT1 molecular beacon spectral interference counterscreen, fluorescence 485/520 | hit rate 1% among 2,300 | shares compounds with DNMT1 block | activation (fluorescence interference), % at 10 µM;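 active means activation of at least 30% at 10 µM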;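 further: DNMT1 catalytic domain with a HinP1I cleavage step and a FAM/dabcyl DNA beacon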
An asterisk follows results filed as active; nt = no result shown.

SMILES	HCV NS3 hel inh	DNMT1 block	UHRF1 MBD2 ctr	SUMO1 PPI mod	MBD2 inh	DSG3 Ab inh	DNMT1 inh conf	DNMT1 interf
COc1ccc(C2=NOC(CNC(=S)N3CCOCC3)C2)cc1 (stereo not drawn)	10	-1	-3	0	0	101	nt	nt
CC1CN(c2ccc(C(=O)c3ccccc3C(=O)O)cc2[N+](=O)[O-])CC(C)O1 (stereo not drawn)	5	2	-1	-7	-3	97	nt	nt
O=C(NCCCN1CCCC1=O)c1cccc(Oc2ccccc2)c1	1	3	-3	1	-3	103	nt	nt
CCn1c(-c2ccccn2)nc2cc(S(=O)(=O)N(C)C)ccc21	0	1	0	0	4	110	nt	nt
O=c1c(-c2c(O)cc(O)c3c(=O)cc(-c4ccc(O)cc4)oc23)c(-c2ccc(O)cc2)oc2cc(O)cc(O)c12	nt	93*	12	50*	11	nt	12	7
CC(C)n1cc(CN2CCC(n3nccc3NC(=O)Cc3ccccc3)CC2)cn1	-7	1	0	3	-2	nt	nt	nt
CC(C)/C=C/C(=O)N1CCC(N2CCC(C(=O)NCC3CCCO3)CC2)CC1 (stereo not drawn)	nt	50*	0	-2	1	100	3	4
COc1ccccc1NC(=O)Cn1c(=O)n2nc(C)nc2c2ccccc21	-3	-1	-2	-3	-1	112	nt	nt
Cc1cccc(OCCn2c(=O)n(C)c3ccccc32)c1	-3	-2	0	-2	4	100	nt	nt
O=[N+]([O-])c1ccc(F)cc1OCc1cccc(S(=O)(=O)N2CCOCC2)c1	nt	82*	2	-13	-3	108	5	8
O=C1C=C(Nc2ccccc2)c2ccccc2C1=O	2	38	-8	8	-19	108	nt	nt
Cc1ccccc1CSCC(=O)NC(=O)NCc1ccco1	17	76*	13	6	-1	102	0	5
O=C(/C=C/c1ccco1)Nc1ccccc1C(=O)Nc1cccc(C(=O)O)c1	23	25	20	-5	5	101	nt	nt
CCn1c2ccccc2c2cc(CN3CCN(S(=O)(=O)Cc4ccccc4)CC3)ccc21	-27	60*	-1	-3	6	98	1	3
Cc1cc(NC(=O)c2cc(C3CC3)on2)no1	-18	56*	1	4	4	100	1	-1
COc1ccc(/C(N)=N/OC(=O)c2c(-c3ccccc3Cl)noc2C)cc1OC	-8	-3	0	1	-2	103	nt	nt
CC(=O)c1cccc(NC(=S)N2CCN(CCN3C(=O)c4cccc5cccc(c45)C3=O)CC2)c1	-1	44	0	-13	1	89	nt	nt
O=C(NNC(=S)NC(=O)c1ccccc1[N+](=O)[O-])c1ccccc1[N+](=O)[O-]	0	-4	-7	-21	0	119	nt	nt
CC(=O)Nc1ccc(NC(=O)C2CCCN2C(=O)NCc2ccccc2)cc1 (stereo not drawn)	1	88*	3	1	5	94	2	3
Nc1ncnc2c1ncn2C1CCCC(CO)O1 (stereo not drawn)	nt	80*	-1	5	4	95	1	-2
Cc1ccc2occ(/C=N/NC(=O)[C@@H](N)Cc3ccccc3)c(=O)c2c1	1	-1	-3	-4	-5	100	nt	nt
CCCCCC(=O)Nc1cc(S(=O)(=O)N2CCCCC2)ccc1N1CCCCC1	nt	-2	2	-1	3	103	nt	nt
Clc1ccc(-c2nnc3sc(-c4ccc(Br)o4)nn23)cc1	-8	112*	-1	-2	5	94	61*	48*

Screening data (PubChem BioAssay)
